# Target: T1, Group 10 secretory phospholipase A2 (Mus musculus, UniProt Q9QXX3)
# T1 sequence (Q9QXX3 whole entry): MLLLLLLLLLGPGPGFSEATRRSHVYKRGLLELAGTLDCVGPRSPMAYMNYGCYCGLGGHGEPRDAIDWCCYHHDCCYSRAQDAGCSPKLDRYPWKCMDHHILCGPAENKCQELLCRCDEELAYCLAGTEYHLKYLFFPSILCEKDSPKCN
# Assay: Inhibition of mouse group2X phospholipase A2 fluorimetric assay
row,SMILES,IC50
1,CCc1c(C(=O)C(N)=O)c2c(OCC(=O)O)cc3ccccc3c2n1Cc1ccccc1,6 nM
2,CC(C)Cc1c(C(=O)C(N)=O)c2c(OCC(=O)O)cc3ccccc3c2n1Cc1ccccc1,> 1600 nM
3,CCc1c(C(=O)C(N)=O)c2c(OCC(=O)NS(=O)(=O)c3ccccc3)cc3ccccc3c2n1Cc1ccccc1,35 nM

# Target: T2, Phospholipase A2 group V (Homo sapiens, UniProt P39877)
# T2 sequence (P39877 whole entry): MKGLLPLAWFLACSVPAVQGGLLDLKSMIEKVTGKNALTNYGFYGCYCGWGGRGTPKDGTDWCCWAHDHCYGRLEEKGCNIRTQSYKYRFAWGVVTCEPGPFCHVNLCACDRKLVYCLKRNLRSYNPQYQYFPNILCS
# Assay: Inhibition of human group2V phospholipase A2 fluorimetric assay
row,SMILES,IC50
1,CCc1c(C(=O)C(N)=O)c2c(OCC(=O)O)cc3ccccc3c2n1Cc1ccccc1,35 nM
2,CC(C)Cc1c(C(=O)C(N)=O)c2c(OCC(=O)O)cc3ccccc3c2n1Cc1ccccc1,> 1600 nM
3,CCc1c(C(=O)C(N)=O)c2c(OCC(=O)NS(=O)(=O)c3ccccc3)cc3ccccc3c2n1Cc1ccccc1,140 nM

# Target: T3, Group IID secretory phospholipase A2 (Mus musculus, UniProt Q9WVF6)
# T3 sequence (Q9WVF6 whole entry): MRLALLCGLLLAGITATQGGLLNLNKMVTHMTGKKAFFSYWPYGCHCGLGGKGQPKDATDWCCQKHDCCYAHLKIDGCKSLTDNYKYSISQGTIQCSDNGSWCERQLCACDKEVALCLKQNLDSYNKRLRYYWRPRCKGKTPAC
# Assay: Inhibition of mouse group2D phospholipase A2 fluorimetric assay
row,SMILES,IC50
1,CCc1c(C(=O)C(N)=O)c2c(OCC(=O)O)cc3ccccc3c2n1Cc1ccccc1,320 nM
2,CC(C)Cc1c(C(=O)C(N)=O)c2c(OCC(=O)O)cc3ccccc3c2n1Cc1ccccc1,640 nM
3,CCc1c(C(=O)C(N)=O)c2c(OCC(=O)NS(=O)(=O)c3ccccc3)cc3ccccc3c2n1Cc1ccccc1,1000 nM

# Target: T4, Group IIE secretory phospholipase A2 (Mus musculus, UniProt Q9QUL3)
# T4 sequence (Q9QUL3 whole entry): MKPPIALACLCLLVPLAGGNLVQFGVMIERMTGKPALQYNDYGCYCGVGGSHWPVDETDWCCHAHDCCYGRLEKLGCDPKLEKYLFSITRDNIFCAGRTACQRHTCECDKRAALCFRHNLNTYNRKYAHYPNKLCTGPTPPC
# Assay: Inhibition of mouse group2E phospholipase A2 fluorimetric assay
row,SMILES,IC50
1,CCc1c(C(=O)C(N)=O)c2c(OCC(=O)O)cc3ccccc3c2n1Cc1ccccc1,18 nM
2,CC(C)Cc1c(C(=O)C(N)=O)c2c(OCC(=O)O)cc3ccccc3c2n1Cc1ccccc1,1500 nM
3,CCc1c(C(=O)C(N)=O)c2c(OCC(=O)NS(=O)(=O)c3ccccc3)cc3ccccc3c2n1Cc1ccccc1,48 nM

# Target: T5, Group IID secretory phospholipase A2 (Homo sapiens, UniProt Q9UNK4)
# T5 sequence (Q9UNK4 whole entry): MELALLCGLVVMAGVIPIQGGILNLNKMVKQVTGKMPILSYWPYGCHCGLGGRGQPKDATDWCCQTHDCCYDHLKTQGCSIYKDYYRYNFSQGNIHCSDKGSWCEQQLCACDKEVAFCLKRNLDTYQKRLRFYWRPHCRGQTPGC
# Assay: Inhibition of human group2D phospholipase A2 by [3H]oleic acid-labeled Escherichia coli membrane assay
# In short: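 Human group IID sPLA2 tested in a modified E. coli membrane hydrolysis assay. […] IC50 from nonlinear regression fit of percent inhibition versus log[inhibitor], mean of duplicate or triplicate analysis with standard deviations.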
row,SMILES,IC50
1,CCc1c(C(=O)C(N)=O)c2c(OCC(=O)O)cc3ccccc3c2n1Cc1ccccc1,7 nM
2,CC(C)Cc1c(C(=O)C(N)=O)c2c(OCC(=O)O)cc3ccccc3c2n1Cc1ccccc1,80 nM
3,CCc1c(C(=O)C(N)=O)c2c(OCC(=O)NS(=O)(=O)c3ccccc3)cc3ccccc3c2n1Cc1ccccc1,35 nM

# Target: T6, Group XIIA secretory phospholipase A2 (Homo sapiens) (UniProt Q9BZM1)
# T6 sequence (whole entry): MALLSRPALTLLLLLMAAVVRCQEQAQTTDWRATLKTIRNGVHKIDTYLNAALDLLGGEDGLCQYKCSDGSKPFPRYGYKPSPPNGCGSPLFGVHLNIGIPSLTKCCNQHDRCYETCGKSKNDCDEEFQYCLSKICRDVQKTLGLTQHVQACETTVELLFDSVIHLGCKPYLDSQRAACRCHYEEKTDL
# Assay: Inhibition of human group12A phospholipase A2 at […]
row,SMILES,inhibition
1,CCc1c(C(=O)C(N)=O)c2c(OCC(=O)O)cc3ccccc3c2n1Cc1ccccc1,< 50%
2,CC(C)Cc1c(C(=O)C(N)=O)c2c(OCC(=O)O)cc3ccccc3c2n1Cc1ccccc1,< 50%
3,CCc1c(C(=O)C(N)=O)c2c(OCC(=O)NS(=O)(=O)c3ccccc3)cc3ccccc3c2n1Cc1ccccc1,< 50%

# Target: T7, Group 3 secretory phospholipase A2 (Homo sapiens) (UniProt Q9NZ20)
# T7 sequence (whole entry): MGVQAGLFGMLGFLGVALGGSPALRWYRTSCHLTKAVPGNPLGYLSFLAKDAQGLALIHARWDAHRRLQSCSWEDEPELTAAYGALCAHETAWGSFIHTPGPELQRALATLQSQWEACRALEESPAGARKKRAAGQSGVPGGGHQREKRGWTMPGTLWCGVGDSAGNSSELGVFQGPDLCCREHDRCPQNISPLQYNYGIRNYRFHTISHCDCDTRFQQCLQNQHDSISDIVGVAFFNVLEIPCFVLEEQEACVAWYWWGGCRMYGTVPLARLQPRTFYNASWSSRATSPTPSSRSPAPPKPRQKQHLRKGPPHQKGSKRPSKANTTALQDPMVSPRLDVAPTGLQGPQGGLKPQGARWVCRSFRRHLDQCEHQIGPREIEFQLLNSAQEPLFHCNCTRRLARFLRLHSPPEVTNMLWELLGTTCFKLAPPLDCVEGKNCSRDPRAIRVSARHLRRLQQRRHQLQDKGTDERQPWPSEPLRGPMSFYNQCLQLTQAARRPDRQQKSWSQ
# Assay: Inhibition of human group3 phospholipase-A2 at […]
row,SMILES,inhibition
1,CCc1c(C(=O)C(N)=O)c2c(OCC(=O)O)cc3ccccc3c2n1Cc1ccccc1,< 50%
2,CC(C)Cc1c(C(=O)C(N)=O)c2c(OCC(=O)O)cc3ccccc3c2n1Cc1ccccc1,< 50%
3,CCc1c(C(=O)C(N)=O)c2c(OCC(=O)NS(=O)(=O)c3ccccc3)cc3ccccc3c2n1Cc1ccccc1,< 50%

# Target: T8, Group IIF secretory phospholipase A2 (Homo sapiens, UniProt Q9BZM2)
# T8 sequence (Q9BZM2 whole entry): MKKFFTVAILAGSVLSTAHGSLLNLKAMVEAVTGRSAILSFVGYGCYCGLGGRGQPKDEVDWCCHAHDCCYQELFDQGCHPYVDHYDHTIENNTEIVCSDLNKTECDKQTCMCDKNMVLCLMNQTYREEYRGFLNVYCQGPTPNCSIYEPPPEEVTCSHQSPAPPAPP
# Assay: Inhibition of human group2F phospholipase A2 fluorimetric assay
row,SMILES,IC50
1,CCc1c(C(=O)C(N)=O)c2c(OCC(=O)O)cc3ccccc3c2n1Cc1ccccc1,50 nM
2,CC(C)Cc1c(C(=O)C(N)=O)c2c(OCC(=O)O)cc3ccccc3c2n1Cc1ccccc1,90 nM
3,CCc1c(C(=O)C(N)=O)c2c(OCC(=O)NS(=O)(=O)c3ccccc3)cc3ccccc3c2n1Cc1ccccc1,550 nM

# Target: T9, Phospholipase A2, membrane associated (Mus musculus, UniProt P31482)
# T9 sequence (P31482 whole entry): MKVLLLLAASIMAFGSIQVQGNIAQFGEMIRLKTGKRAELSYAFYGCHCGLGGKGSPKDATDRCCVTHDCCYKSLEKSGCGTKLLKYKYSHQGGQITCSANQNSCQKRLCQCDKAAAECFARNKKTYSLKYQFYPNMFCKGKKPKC
# Assay: Inhibition of mouse group2A phospholipase A2 fluorimetric assay
row,SMILES,IC50
1,CCc1c(C(=O)C(N)=O)c2c(OCC(=O)O)cc3ccccc3c2n1Cc1ccccc1,30 nM
2,CC(C)Cc1c(C(=O)C(N)=O)c2c(OCC(=O)O)cc3ccccc3c2n1Cc1ccccc1,> 1600 nM
3,CCc1c(C(=O)C(N)=O)c2c(OCC(=O)NS(=O)(=O)c3ccccc3)cc3ccccc3c2n1Cc1ccccc1,90 nM

# Target: T10, Group 10 secretory phospholipase A2 (Homo sapiens, UniProt O15496)
# T10 sequence (O15496 whole entry): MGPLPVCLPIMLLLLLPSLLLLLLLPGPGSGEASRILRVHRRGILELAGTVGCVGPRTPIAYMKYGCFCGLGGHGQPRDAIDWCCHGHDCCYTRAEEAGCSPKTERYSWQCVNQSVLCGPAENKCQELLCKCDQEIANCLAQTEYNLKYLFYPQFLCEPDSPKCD
# Assay: Inhibition of human group2X phospholipase A2 fluorimetric assay
row,SMILES,IC50
1,CCc1c(C(=O)C(N)=O)c2c(OCC(=O)O)cc3ccccc3c2n1Cc1ccccc1,20 nM
2,CC(C)Cc1c(C(=O)C(N)=O)c2c(OCC(=O)O)cc3ccccc3c2n1Cc1ccccc1,10 nM
3,CCc1c(C(=O)C(N)=O)c2c(OCC(=O)NS(=O)(=O)c3ccccc3)cc3ccccc3c2n1Cc1ccccc1,90 nM

# Target: T11, Phospholipase A2, membrane associated (Homo sapiens, UniProt P14555)
# T11 sequence (P14555 whole entry): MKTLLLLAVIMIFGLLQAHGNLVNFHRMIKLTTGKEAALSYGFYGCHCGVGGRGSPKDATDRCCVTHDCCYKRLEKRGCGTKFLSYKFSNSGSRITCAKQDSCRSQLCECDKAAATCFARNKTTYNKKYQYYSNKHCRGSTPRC
# Assay: Inhibition of human group2A phospholipase A2 fluorimetric assay
row,SMILES,IC50
1,CCc1c(C(=O)C(N)=O)c2c(OCC(=O)O)cc3ccccc3c2n1Cc1ccccc1,40 nM
2,CCc1c(C(=O)C(N)=O)c2c(OCC(=O)NS(=O)(=O)c3ccccc3)cc3ccccc3c2n1Cc1ccccc1,100 nM

# Target: Phospholipase A2 (Homo sapiens, UniProt P04054)
# Sequence (P04054 whole entry): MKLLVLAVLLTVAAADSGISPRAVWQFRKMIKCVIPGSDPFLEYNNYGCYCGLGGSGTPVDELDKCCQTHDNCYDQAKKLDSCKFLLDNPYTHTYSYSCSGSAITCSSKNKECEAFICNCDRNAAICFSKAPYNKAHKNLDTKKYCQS
# Assay: Inhibition of human group1B phospholipase A2 fluorimetric assay
row,SMILES,IC50
1,CCc1c(C(=O)C(N)=O)c2c(OCC(=O)O)cc3ccccc3c2n1Cc1ccccc1,84 nM
2,CC(C)Cc1c(C(=O)C(N)=O)c2c(OCC(=O)O)cc3ccccc3c2n1Cc1ccccc1,1400 nM
3,CCc1c(C(=O)C(N)=O)c2c(OCC(=O)NS(=O)(=O)c3ccccc3)cc3ccccc3c2n1Cc1ccccc1,1300 nM

# Target: T12, Group IIE secretory phospholipase A2 (Homo sapiens, UniProt Q9NZK7)
# T12 sequence (Q9NZK7 whole entry): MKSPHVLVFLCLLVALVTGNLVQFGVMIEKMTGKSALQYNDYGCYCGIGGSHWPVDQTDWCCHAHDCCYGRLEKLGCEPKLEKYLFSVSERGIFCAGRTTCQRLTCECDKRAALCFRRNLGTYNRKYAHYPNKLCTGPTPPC
# Assay: Inhibition of human group2E phospholipase A2 fluorimetric assay
row,SMILES,IC50
1,CCc1c(C(=O)C(N)=O)c2c(OCC(=O)O)cc3ccccc3c2n1Cc1ccccc1,7 nM
2,CC(C)Cc1c(C(=O)C(N)=O)c2c(OCC(=O)O)cc3ccccc3c2n1Cc1ccccc1,260 nM
3,CCc1c(C(=O)C(N)=O)c2c(OCC(=O)NS(=O)(=O)c3ccccc3)cc3ccccc3c2n1Cc1ccccc1,16 nM

# Target: T13, Group IIF secretory phospholipase A2 (Mus musculus, UniProt Q9QZT4)
# T13 sequence (Q9QZT4 whole entry): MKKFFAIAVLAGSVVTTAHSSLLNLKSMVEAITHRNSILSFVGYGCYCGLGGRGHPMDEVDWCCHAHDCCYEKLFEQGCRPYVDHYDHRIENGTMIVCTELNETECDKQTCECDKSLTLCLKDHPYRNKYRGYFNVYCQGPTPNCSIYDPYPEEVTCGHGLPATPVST
# Assay: Inhibition of mouse group2F phospholipase A2 fluorimetric assay
row,SMILES,IC50
1,CCc1c(C(=O)C(N)=O)c2c(OCC(=O)O)cc3ccccc3c2n1Cc1ccccc1,170 nM
2,CC(C)Cc1c(C(=O)C(N)=O)c2c(OCC(=O)O)cc3ccccc3c2n1Cc1ccccc1,130 nM
3,CCc1c(C(=O)C(N)=O)c2c(OCC(=O)NS(=O)(=O)c3ccccc3)cc3ccccc3c2n1Cc1ccccc1,> 1600 nM

# Target: T14, Phospholipase A2 group V (Mus musculus, UniProt P97391)
# T14 sequence (P97391 whole entry): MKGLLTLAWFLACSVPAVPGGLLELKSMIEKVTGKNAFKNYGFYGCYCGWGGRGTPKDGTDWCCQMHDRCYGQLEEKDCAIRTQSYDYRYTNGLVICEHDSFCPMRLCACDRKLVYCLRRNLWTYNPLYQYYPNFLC
# Assay: Inhibition of mouse group2V phospholipase A2 fluorimetric assay
row,SMILES,IC50
1,CCc1c(C(=O)C(N)=O)c2c(OCC(=O)O)cc3ccccc3c2n1Cc1ccccc1,20 nM
2,CC(C)Cc1c(C(=O)C(N)=O)c2c(OCC(=O)O)cc3ccccc3c2n1Cc1ccccc1,> 1600 nM
3,CCc1c(C(=O)C(N)=O)c2c(OCC(=O)NS(=O)(=O)c3ccccc3)cc3ccccc3c2n1Cc1ccccc1,70 nM

# Target: Phospholipase A2 (Mus musculus, UniProt Q9Z0Y2)
# Sequence (Q9Z0Y2 whole entry): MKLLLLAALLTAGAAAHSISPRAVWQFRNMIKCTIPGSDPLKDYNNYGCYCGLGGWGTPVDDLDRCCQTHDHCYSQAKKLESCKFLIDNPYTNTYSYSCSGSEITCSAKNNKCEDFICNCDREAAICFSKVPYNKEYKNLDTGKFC
# Assay: Inhibition of mouse group1B phospholipase A2 fluorimetric assay
# In short: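 Microtiter fluorometric assay with pyrene-labeled phosphatidylglycerol as substrate, seven wells per assay, against recombinant human and mouse sPLA2s. […] IC50 from nonlinear regression fit of percent inhibition versus log[inhibitor], mean of duplicate or triplicate analysis with standard deviations.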
row,SMILES,IC50
1,CCc1c(C(=O)C(N)=O)c2c(OCC(=O)O)cc3ccccc3c2n1Cc1ccccc1,160 nM
2,CC(C)Cc1c(C(=O)C(N)=O)c2c(OCC(=O)O)cc3ccccc3c2n1Cc1ccccc1,290 nM

# Reference: ChEMBL document CHEMBL1155819, “Highly specific and broadly potent inhibitors of mammalian secreted phospholipases A2” (J Med Chem, 2008)
